From PMC4430720 (British Journal of Cancer, 2015)
Where two headings read alike, the source gives them in different places. Marks after values point to notes of the source that are not given here. Where a SMILES comes first, the peptide text is derived from it. Bridges are numbered along the chain shown (N, C = ends). [ ]: non-standard residue; d: D form. βAla = NCCC(=O)O

Key:
[1] = type: in vivo, human; conditions: for Biological half-life (tumour): corrected for radioactive decay; for AUC24 (tumour): tumour uptake curve over 24 h; for Maximum uptake (mg CIGB-300): tumour uptake, two sites 0.5 ml each
In short: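 The first patient dose was 99mTc-labelled and injected at two equidistant points, ~2 cm deep (0.5 ml each). Whole-body gamma-camera images were taken at 10 min and 1, 2, 4, 8, 12, 24 h, with tumour static views at 3 and 24 h. Uptake was quantified by MIRD methodology, with tumour mass from baseline MRI. Half-life used decay-corrected fits, and AUC used mono/biexponential fits.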

[2] = Safety evaluation: local and systemic adverse events; type: in vivo, human; conditions: both groups
In short: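 Patients received 35 or 70 mg intralesionally once daily for three consecutive days at weeks 1, 3 and 5. Local and systemic adverse events and routine laboratory parameters were recorded. Systemic toxicity was followed for 24 h after each dose, with cardiovascular monitoring during injection and vital signs. The probability of exceeding 30% grade 3 events per group was estimated.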

histamine = assay: Histamine levels in plasma; type: in vivo, human; conditions: both groups
In short: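 Stage IIB cervical carcinoma patients received 35 or 70 mg intralesionally. Plasma histamine was measured by commercial EIA before, immediately after, and 5, 15, 30 and 60 min after the first administration. Spearman rank correlation was run between histamine and plasma peptide concentration, and between histamine and allergic-reaction severity.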

[3] = Pharmacokinetics of unincorporated CIGB-300 in plasma; type: in vivo, human; conditions: both groups; highest levels only during the first hour after injection
[4] = type: in vivo, NIH nu/nu nude mice; conditions: 100 μg 99mTc-radiolabelled CIGB-300 intratumour in 0.2 or 0.5 ml PBS
In short: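 Female 6–8-week NIH nu/nu mice carried subcutaneous SiHa xenografts (5 × 10^6 cells, right inguinal flank). At 150 mm3, tumours received 100 μg 99mTc-labelled test compound in 0.025, 0.05, 0.2 or 0.5 ml PBS. Planar gamma-camera images were taken immediately and at 0.25, 1, 4, 24, 48 h. Tumour ROI signal was expressed as percent of the total initial image.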

B23/NPM = assay: In situ B23/NPM expression in tumour biopsies by immunohistochemistry; type: in vivo, human
In short: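 Paraffin-embedded tumour biopsies were taken before and after the three treatment cycles. After deparaffinisation, sections were immunostained with a human B23/NPM monoclonal primary antibody and a commercial immunostaining kit, developed with peroxidase and counterstained with hematoxylin. Pre/post values were compared by paired Student's t-test or Wilcoxon test, chosen by the Shapiro–Wilk normality result.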

[5] = system: high-grade squamous intraepithelial lesions; conditions: intralesional injections; ref Solares et al, 2009; cited from earlier work
[6] = system: stage IIB cervical cancer; assay: Therapeutic response by MRI; type: in vivo, human; conditions: 1-year follow-up
In short: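 MRI response was graded by RECIST before and after three peptide cycles, then quarterly for 1 year. Follow-up came after chemoradiotherapy: cisplatin 40 mg m−2 weekly for 6 weeks with 5040 cGy external beam in 28 fractions, then 2600 cGy intracavitary in four fractions. CT and abdominal/gynaecological ultrasonography were used to detect metastasis.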

[7] = system: human cervical cancer SiHa cells; assay: Antitumour activity of different CIGB-300 regimens; type: in vivo, NIH nu/nu nude mice; conditions: 200 μg intratumoural per injection, tumour volume by caliper
[8] = 2 ml at a single tumour site, ref Soriano-García et al, 2013, cited from earlier work

In the case of `CSCC[C@@H]1NC(=O)[C@H](Cc2c[nH]c3ccccc23)NC(=O)[C@@H](NC(=O)CCNC(=O)[C@H](CCC(N)=O)NC(=O)[C@@H]2CCCN2C(=O)[C@@H]2CCCN2C(=O)[C@H](CCCNC(=N)N)NC(=O)[C@H](CCCNC(=N)N)NC(=O)[C@H](CCCNC(=N)N)NC(=O)[C@H](CCC(N)=O)NC(=O)[C@H](CCCNC(=N)N)NC(=O)[C@H](CCCNC(=N)N)NC(=O)[C@H](CCCCN)NC(=O)[C@H](CCCCN)NC(=O)[C@H](CCCNC(=N)N)NC(=O)CN)CSSC[C@@H](C(=O)O)NC(=O)[C@H]([C@@H](C)O)NC(=O)CNC(=O)[C@H](CC(C)C)NC(=O)[C@H](Cc2c[nH]cn2)NC(=O)[C@H](CCCNC(=N)N)NC(=O)[C@@H]2CCCN2C(=O)[C@H](CO)NC1=O` [CIGB-300] (H-GRKKRRQRRRPPQ[βAla]CWMSPRHLGTC-OH; disulfide 15-25; N-terminus and C-terminus assumed), the “Biological half-life (tumour)” value ([1]; group I 35 mg, N=6, mean±s.d.) is reported as 3.9±0.9 (2.6–5.5) h, the “Biological half-life (tumour)” value ([1]; group II 70 mg, N=7, mean±s.d.) is reported as 6.2±1.9 (3.5–10.1) h and the “Maximum uptake (mg CIGB-300 per g tumour)” value ([1]; group II 70 mg, tumour mass estimated by MRI, N=6, mean±s.d.) is reported as 1.1±0.8 (0.4–2.7) ^b mg g^−1. The “Maximum tumour uptake, 70 mg compared with 35 mg” value ([1]; mean values, P=0.01) was “two-fold higher”, the “AUC24 (tumour)” value ([1]; group I 35 mg, N=6, mean±s.d.) was 132±72.2 (45.3–235) mg h and the “AUC24 (tumour)” value ([1]; group II 70 mg, N=7, mean±s.d.) was 385±167 (90.3–646) mg h. The “Maximum uptake (mg CIGB-300)” value ([1]; group I 35 mg intralesional, N=6, mean±s.d.) was 16.1±8.9 (3.8–27.2) mg, the “Maximum uptake (mg CIGB-300)” value ([1]; group II 70 mg intralesional, N=7, mean±s.d.) was 31.3±12.9 (9.9–48.7) mg and the “Blood counts and serum chemistry values, baseline vs post-treatment” value [2] was “no differences”. The “Time to return of plasmatic histamine to normal levels (1 ng ml^−1)” value (histamine; after first injection, rapid increase first) was 15 min, the “Overall histamine median when grade 1 allergic-like events occurred” value (histamine; plasma) was 0.7 ng/mL and the “Overall histamine median when grade 2 allergic-like events occurred” value (histamine; plasma) was 3.5 ng/mL. The “CIGB-300 levels in blood over time” value [3] was “near undetectable after 8 h”, the “CIGB-300 tumour uptake, higher injection volume” value [4] was “worse tumour uptake” and the “B23/nucleophosmin expression at the nucleoplasm” value (B23/NPM; after CIGB-300 treatment) was “not considerably modified”. The “Patients with reduced nucleolar B23/NPM expression after CIGB-300 treatment” value (B23/NPM; evaluated patients of both groups) was 10 out of the 12, the “Levels of in situ B23/NPM in tumour biopsies, post CIGB-300” value (B23/NPM; group I (35 mg), N=6, mean±s.d., baseline 56.0±17.6, Student's t-test p 0.14) was 36.4±18.9 and the “Patients with full histological regression” value [5] was 19%. The “Patients with significant colposcopic response” value [5] was 90%, the “Previously positive patients with negative human papillomavirus DNA” value [5] was 48% and the “Deaths because of disease progression, whole trial” value ([6]; both groups) was “four”. For the same compound, the “Deaths because of disease progression, group I” value ([6]; group I (35 mg)) was “three”, the “Three cycles of three consecutive daily injections” value [7] was “minimal frequency required to reduce tumour growth” and the Maximum tumour uptake ([8]; 35 mg) was 14.9 ± 6.4 mg. For the same compound, the Maximum tumour uptake ([8]; 70 mg) was 10.4 ± 8.3 mg.
